Source: article PMC6466550 (ACS Medicinal Chemistry Letters, 2019)

System: FOPFlash reporter
Experiment: Wnt reporter assay, FOPFlash negative control
Type: cell-based
Settings: 293T cells, 50 mM LiCl, 24 h, luciferase
Summary of the method: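 293T cells transfected with the FOPFlash plasmid, whose TCF/LEF binding sites are mutated. This plasmid served as a negative control for the TOPFlash reporter, which carries eight TCF/LEF binding-site repeats. Wnt signalling was activated with the GSK3beta inhibitor LiCl. Cells were exposed to increasing concentrations of test compound, and reporter activity was then measured.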

Structure (SMILES): CCOC(=O)c1ccc(NS(=O)(=O)c2ccc(Br)cc2)cc1 [Compound 17]
- Effect on activity of FOP reporter: failed to prevent
